LEDGF integ inh: blockers of LEDGF/p75-dependent integrase strand transfer – biochemical, TR-FRET, high throughput, primary screen. TR-FRET IN-LEDGF/p75 DNA integration, Eu/Cy5. inhibition, % at 3.7 µM. HIV-1 integrase (with human LEDGF/p75). 0.64% of 370,000 active;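 active means inhibition above the screen-wide mean plus 3 SD, cut at about 13% in these data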;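 further: signal is the Cy5 over europium emission ratio at 671 and 618 nm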
TDP2 inh: human TDP2 enzyme inhibitors, primary screen, biochemical, epi absorbance, recombinant enzyme | 0.34% of 370,000 active | inhibition, % at 12.8 µM | T5PNP hydrolysis, p-nitrophenol absorbance 415 nm;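 active means inhibition above the mean of all tested compounds plus 3 SD, set per campaign, cut at about 25% in these data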
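System – recombinant human TDP2 · Quantity – TDP2 enzyme at 120 nM final · Doses – single concentration, 12.8 µM nominal, with 1% DMSO · Incubation – 2 h at 37 °C · Measured by – epi absorbance of p-nitrophenol freed from T5PNP by hydrolysis · Read-out – % inhibition relative to enzyme-containing and enzyme-free wells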
Rin1 Abl inh: inhibitors of Rin1-Abl protein binding, primary screen, biochemical, TR-FRET. Tyrosine-protein kinase ABL1 (Homo sapiens) + Ras and Rab interactor 1 (Homo sapiens), …. inhibition, % at 7.35 µM. 0.4% of 360,000 active; in the data active means inhibition above about 5%, passing the limit was not always enough
MBD2 inh: inhibitors of MBD2 binding to methylated DNA, primary screen, biochemical, TR-FRET, DNA-binding domain, human. Methyl-CpG-binding domain protein 2 (Homo sapiens), Q9UBB5. MBD2 binding to methylated oligonucleotide. inhibition, % at 4.4 µM. 0.31% of 370,000 active; in the data active means inhibition above about 13%
UHRF1 binding: UHRF1 methylated DNA binding inhibitors, primary screen, counter-screen for MBD2 inhibitor project, biochemical, TR-FRET, human UHRF1, single concentration | UHRF1 binding to methylated oligo | inhibition, % at 4.4 µM | 0.75% of 370,000 active | AID 687016, 2013; in the data active means inhibition above about 21%;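 further: UHRF1 SRA domain binding a hemimethylated CpG hairpin DNA probe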
Target sequence (Q96T88 whole entry, looked up, the tested form may be a part): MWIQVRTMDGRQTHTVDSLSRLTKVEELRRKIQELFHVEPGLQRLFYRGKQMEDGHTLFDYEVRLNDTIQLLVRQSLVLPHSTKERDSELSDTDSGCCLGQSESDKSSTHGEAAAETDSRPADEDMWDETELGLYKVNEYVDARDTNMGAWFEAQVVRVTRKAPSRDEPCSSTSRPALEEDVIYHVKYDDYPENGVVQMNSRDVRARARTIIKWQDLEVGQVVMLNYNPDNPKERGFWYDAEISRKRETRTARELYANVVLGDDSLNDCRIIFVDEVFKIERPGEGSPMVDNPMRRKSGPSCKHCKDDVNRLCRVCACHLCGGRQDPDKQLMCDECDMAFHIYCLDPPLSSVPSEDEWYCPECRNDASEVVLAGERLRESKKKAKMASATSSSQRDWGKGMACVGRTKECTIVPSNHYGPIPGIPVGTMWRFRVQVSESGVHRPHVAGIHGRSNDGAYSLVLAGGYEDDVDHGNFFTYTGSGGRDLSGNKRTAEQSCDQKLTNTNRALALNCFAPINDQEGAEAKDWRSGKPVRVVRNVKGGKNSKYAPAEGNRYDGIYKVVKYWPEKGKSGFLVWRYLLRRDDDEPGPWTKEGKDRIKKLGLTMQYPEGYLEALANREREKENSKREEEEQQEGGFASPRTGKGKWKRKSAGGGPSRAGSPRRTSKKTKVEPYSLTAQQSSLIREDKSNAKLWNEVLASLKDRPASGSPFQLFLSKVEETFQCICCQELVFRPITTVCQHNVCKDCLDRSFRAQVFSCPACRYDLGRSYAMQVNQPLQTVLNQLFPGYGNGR
UHRF1 ctr MBD2: UHRF1 methylated DNA binding inhibitors, counter-screen for MBD2 inhibitor project, biochemical, TR-FRET, human UHRF1; shares compounds with MBD2 inh; inhibition, % at 4.4 µM; UHRF1 binding to methylated oligonucleotide; 25% of 1,000 active; in the data active means inhibition above about 21%;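 further: UHRF1 SRA domain binding a labeled hemimethylated CpG hairpin DNA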
MBD2 DBD conf: inhibitors of MBD2 binding to methylated DNA, confirmation, biochemical, TR-FRET, DNA-binding domain, human. shares compounds with MBD2 inh. TR-FRET MBD2-DBD binding to methylated oligonucleotide. inhibition, % at 4.4 µM. 26% of 1,000 active
TDP2 confirm: human TDP2 enzyme inhibitors, retest, confirmation, biochemical, epi absorbance, recombinant enzyme | shares compounds with TDP2 inh | absorbance read-out | inhibition, % at 12.8 µM | 22% of 1,100 active | AID 743263, 2014; in the data active means inhibition above about 25%
IN multimer act: HIV-1 IN multimer formation enhancers, counter-screen for LEDGF/p75 integration inhibitor project, biochemical, TR-FRET; shares compounds with LEDGF integ inh; TR-FRET HIV-1 integrase multimerization; activation, % at 7.7 µM; 17% of 2,000 active; AID 1053131, 2014; in the data active means activation above about 8.9%
TRFRET interf: TR-FRET optical interference artefacts, confirmation, artefact control for LEDGF/p75-dependent integration inhibitor project, biochemical, HIV-1 IN multimerization | 2,000 tested, under 10 active | shares compounds with LEDGF integ inh | inhibition, % at 7.7 µM | AID 1053135, 2014 | TR-FRET optical interference counterscreen;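 active means inhibition above the mean over all tested compounds plus 3 SD, which no compound reached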
LEDGF integ conf: inhibitors of HIV-1 IN-LEDGF/p75 DNA integration, confirmation, biochemical, TR-FRET; shares compounds with LEDGF integ inh; TR-FRET LEDGF/p75-dependent HIV-1 integration; inhibition, % at 3.7 µM; 36% of 2,000 active; AID 1053136, 2014
Hits are given with their value; i = inactive; nt = no result given; ! = not confirmed by another sample. The list is not random: actives were taken first. Their share in the collection is about 1.9%. Unless noted, no stated cut-off is given here; in the data, active means inhibition above about 14%; inactive means the rest.

SMILES	LEDGF integ inh	TDP2 inh	Rin1 Abl inh	MBD2 inh	UHRF1 binding	UHRF1 ctr MBD2	MBD2 DBD conf	IN multimer act	TRFRET interf	LEDGF integ conf	others
Cc1ccc(NC(=O)CN2C(=O)S/C(=C\c3cc(C)n(-c4cccc(C(=O)O)c4)c3C)C2=O)cc1	i	i	i	i	i	nt	nt	nt	nt	nt
CSc1nc(N(CCO)CCO)c2sc3nc(-c4ccco4)c4c(c3c2n1)CCC4	16	i	i	18	24	31	36	12	i	53
COc1cccc(CNC(=O)Cn2c(-c3ccccc3)cc(C(C)=O)c2C)c1	i	i	nt	i	i	nt	nt	nt	nt	nt
COC(=O)c1ccc(C)c(NC(=O)CSc2sc3c(O)cc(=O)[nH]c3c2C#N)c1	14	i	i	14	51	22	i	20	i	36
C/C=C/c1ccc([C@H]2[C@@H](CN(CC(C)C)S(=O)(=O)c3ccccc3[N+](=O)[O-])N(C(=O)Nc3cccc(OC)c3)[C@H]2CO)cc1	i	i	nt	i	i	nt	nt	nt	nt	nt
COc1ccccc1CNC(=O)N(CCc1c(C)[nH]c2ccccc12)Cc1cccs1	i	i	nt	i	i	nt	nt	nt	nt	nt
CNC(=O)c1c(NC(=O)c2ccc(S(=O)(=O)N3CCCCC3)cc2)sc2c1CCN(C(C)C)C2	i	i	i	16.5	i	i	i	nt	nt	nt
CCCCOc1ccc(C(=O)NC2CCCCN(C(C)C)C2=O)cc1 (configuration not stated)	i	i	nt	i	i	nt	nt	nt	nt	nt
CC(NC(=O)Cc1ccc(NC2=NC3CS(=O)(=O)CC3S2)cc1)c1ccccc1 (configuration not stated)	i	i	i	i	i	nt	nt	nt	nt	nt
COC(=O)[C@]12C[C@H](CC(=O)N3CCOCC3)C(=O)N(Cc3cccc4ccccc34)C1=C[C@H](C1CCCC1)O[C@@H]2C	i	i	nt	i	i	nt	nt	nt	nt	nt
CCOC(=O)CCCCCC(=O)Nc1ccc2c(c1)C(=O)N([C@H](C)CO)C[C@@H](C)[C@@H](CN(C)S(=O)(=O)c1ccc(C)cc1)OCCCC[C@H](C)O2	i	i	nt	i	i	nt	nt	nt	nt	nt
N#Cc1c(-c2ccccc2Cl)c2c([nH]c1=O)-c1ccccc1OC2	i	i	i	21	i	i	i	nt	nt	nt
O=C(/C=C/c1ccco1)c1cccnc1	67	i	i	31	84	44	20	i	i	51
Cn1cccc1C(=O)N1CCN(S(=O)(=O)c2ccc(Cl)s2)CC1	i	i	nt	i	i	nt	nt	nt	nt	nt
CCOc1cc(/C=C2\C(=N)N3N=C(S(=O)(=O)CC)SC3=NC2=O)ccc1OC(=O)c1ccco1	i	i	i	i	i	nt	nt	nt	nt	nt
O=C(NN1C(=O)/C(=C/C=C/c2ccco2)SC1=S)c1ccccc1O	81	i	i	56	95	66	30	73	i	80
CN(C)c1ccc(C(=O)NCCc2ccccc2-c2ccccc2CCC(=O)NCc2ccccc2)cc1	i	i	nt	i	i	nt	nt	nt	nt	nt
CCOc1cc(NC(=S)NCC2CCCO2)c(OCC)cc1NC(=O)c1ccc(OC)cc1 (configuration not stated)	i	i	i	i	i	nt	nt	nt	nt	nt
COc1cc(NC2CCCCC2O)c2nc(-c3ccc(Cl)cc3)ccc2c1 (configuration not stated)	i	33	i	i	i	nt	nt	nt	nt	nt	TDP2 confirm=i
CN(C(=O)c1cccs1)c1ccccc1C(=O)O	i	42	i	16	32	i	i	nt	nt	nt	TDP2 confirm=i
COC(=O)C1C(c2ccccc2)C=CC(c2ccccc2)C1C(=O)O (configuration not stated)	i	i	i	43.8	i	i	i	nt	nt	nt
Nc1ccc(C(CC(=O)O)n2cccc2)cc1 (configuration not stated)	65	i	i	43	100	i	i	i	i	i
Clc1ccc(-n2c(Cc3cccs3)nnc2SC/C=C/c2ccccc2)cc1	i	i	nt	i	i	nt	nt	nt	nt	nt
CCCCCCCCN1C(=O)[C@@H](CC(=O)N2CCCC2)C[C@@]2(C(=O)OC)C1=C[C@H](C(C)C)O[C@@H]2C1CC1	i	i	nt	i	i	nt	nt	nt	nt	nt
O=C1S/C(=C\C=C\c2ccco2)C(=O)N1c1ccccc1	40	i	i	13	25	i	i	i	i	23
SMILES	LEDGF integ inh	TDP2 inh	Rin1 Abl inh	MBD2 inh	UHRF1 binding	UHRF1 ctr MBD2	MBD2 DBD conf	IN multimer act	TRFRET interf	LEDGF integ conf	others
O=C(O)CCCN1C(=O)/C(=C/C=C/c2ccco2)SC1=S	87	i	i	70	98	91	49	13	i	83
Cn1cccc1/C=C1\SC(=S)N(NC(=O)c2ccccc2O)C1=O	i	i	i	i	i	nt	nt	nt	nt	nt
O=C(N/C=C/c1ccco1)OCc1ccccc1	36	i	i	15	24	26	27	31	i	36
COCCNC(=O)C1(C)CCCN(C(=O)c2ccc(C(=O)OC)cc2)C1 (configuration not stated)	15	i	i	16	i	i	i	i	i	i
O=C(CCn1nnc(-c2cccs2)n1)N1CCCCC1	i	i	nt	i	i	nt	nt	nt	nt	nt
O=C(O)Cc1c[nH]c2cccc(O)c12	73	i	i	55	95	40	16	55	i	39
O=C(O)C(Cc1ccccc1)N1C(=O)/C(=C/C=C/c2ccco2)SC1=S (configuration not stated)	86	i	i	94	98	98	71	27	i	82
CC(C)N1CCCCC(NC(=O)c2ccc(Br)cc2)C1=O (configuration not stated)	i	i	nt	i	i	nt	nt	nt	nt	nt
COc1ccc(C(c2c(C)[nH]n(-c3ccccc3)c2=O)c2c(C)[nH]n(-c3ccccc3)c2=O)cc1OC	26	88	i	16	i	i	i	i	i	i	TDP2 confirm=39
Cc1cc2c(=Cc3ccc(N(C)C)cc3)c3ccccc3n2[n+]1C	i	i	i	32	47	60	64	nt	nt	nt

From PubChem BioAssay
